Screening results deposited in PubChem by The Scripps Research Institute Molecular Screening Center.
Shown are actives, neighbours in structure and some others; about 4.6% of the full set was active somewhere.
OX1R antag-1: OX1R (human) antagonism. O43613. OX1R-expressing cells, FRET antagonist read-out. inhibition, % at 6.6 µM. 330,000 compounds, 1.8% hits. AID 485270; in the data active means inhibition mostly above about 38%, no sharp cut-off; inactive means mostly below about 40%
GPR7 antagonist: human neuropeptides B/W receptor 1 antagonism; P48145; GPR7-expressing cells, fluorescence antagonist assay; inhibition, % at 4.4 µM; 290,000 compounds, 1.1% hits; in the data active means inhibition above about 16%, passing the limit was not always enough;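 further: cells stimulated with the agonist NPW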
Target sequence (P48145 whole entry, looked up): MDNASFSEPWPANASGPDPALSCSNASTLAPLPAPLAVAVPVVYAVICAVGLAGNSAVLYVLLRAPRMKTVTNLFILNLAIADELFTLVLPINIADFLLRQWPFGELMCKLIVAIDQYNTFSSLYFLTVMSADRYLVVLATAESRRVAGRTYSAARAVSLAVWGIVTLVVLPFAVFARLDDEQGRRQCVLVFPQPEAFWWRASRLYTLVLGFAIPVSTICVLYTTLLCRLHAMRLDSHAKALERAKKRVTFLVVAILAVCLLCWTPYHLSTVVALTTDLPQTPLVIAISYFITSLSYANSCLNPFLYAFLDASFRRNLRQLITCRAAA
TAAR1 agonist: human TAAR1 agonism. activation, % at 3 µM. Q96RJ0. 360,000 compounds, 0.99% hits. CHO RD-HGA16 TAAR1, Fluo-8 calcium fluorescence; vehicle wells 0%, saturating PEA agonist 100%;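 active means activation above the mean activation of all test compounds in the run plus 3 SD, cut at about 38% in these data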
Target sequence (Q96RJ0 whole entry, looked up): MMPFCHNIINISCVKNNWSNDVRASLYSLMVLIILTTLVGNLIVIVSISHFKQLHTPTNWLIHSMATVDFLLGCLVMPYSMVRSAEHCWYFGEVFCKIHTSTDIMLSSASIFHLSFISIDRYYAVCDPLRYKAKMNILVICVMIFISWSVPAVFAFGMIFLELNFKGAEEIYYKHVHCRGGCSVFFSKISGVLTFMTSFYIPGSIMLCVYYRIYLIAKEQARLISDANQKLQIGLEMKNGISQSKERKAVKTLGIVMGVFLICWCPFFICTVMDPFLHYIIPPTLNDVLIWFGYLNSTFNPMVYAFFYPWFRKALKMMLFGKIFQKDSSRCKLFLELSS
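System: CHO-derived RD-HGA16 cells with stable Gα16 and human TAAR1. Times: 17-24 h plating, Fluo-8 75 min 37 °C, 30 min RT. Measured by: calcium-sensitive Fluo-8 signal, excitation 470-495, emission 515-575 nm. Read-out basis: % activation relative to PEA EC100 response. Control set: DMSO and PEA EC100. Repeats: no replicates (n 1).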
OX1R antag-2: blocks the human orexin 1 receptor; O43613; CHO/OX1R cells, Fluo-8 calcium fluorescence, orexin A; inhibition, % at 5 µM; 330,000 compounds, 0.43% hits;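 active means inhibition above its plate's threshold, mean inhibition of all tested compounds on the plate plus 3 SD, cut at about 37% in these data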
CHO parental Ca: signal in parental CHO cells, OX1R antagonist counter-screen | inhibition, % at 5.6 µM | 330,000 compounds, 0.63% hits | parental CHO-K1, ATP-induced calcium, Fluo-8 fluorescence;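 active means inhibition above that plate's mean sample inhibition plus 3 SD, cut at about 26% in these data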
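Test system: untransfected parental CHO cell line; also added: ATP stimulus; dosing: 5.6 µM, single dose; signal: calcium-sensitive Fluo-8 fluorescence; measure: percent inhibition of ATP-evoked calcium rise, normalized to controls; benchmarks: low control ATP plus DMSO, high control DMSO only; replication: one well per compound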
TAAR1 antag: human TAAR1 antagonism; CHO RD-HGA16 TAAR1, Fluo-8 calcium fluorescence, antagonist; Q96RJ0; 360,000 compounds, 1.5% hits; inhibition, % at 3 µM;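 active means inhibition above a per-plate cutoff, the mean inhibition of test compounds on that plate plus 3 SD, cut at about 49% in these data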
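System: CHO RD-HGA16 cells bearing hTAAR1. Reagent: EC80 β-phenethylamine stimulus. Schedule: seeding 17-24 h prior, 75-min 37 °C, 30-min RT dye loading. Signal: Fluo-8 intracellular calcium dye fluorescence, real-time kinetic reads. Read-out: % inhibition from peak post-agonist over basal fluorescence ratio. Benchmarks: vehicle wells and EC80 agonist wells. Replicates: n of 1.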
nonsel antag count: counter-screen for TAAR1 antagonists: nonselective antagonists | shares compounds with TAAR1 antag | counterscreen cell line, calcium fluorescence, antagonist mode | inhibition, % at 3 µM | 2,400 compounds, 77% hits | AID 651780; in the data active means inhibition above about 22%;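 further: CHO-Ga16 host cells stimulated with ATP at an EC80 level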
TAAR1 ant conf: confirmation of human TAAR1 antagonists. shares compounds with TAAR1 antag. 2,400 compounds, 40% hits. AID 651785. TAAR1-expressing cells, fluorescence antagonist read-out. inhibition, % at 3 µM; in the data active means inhibition above about 49%;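 further: CHO-Ga16 host cells challenged with agonist PEA near its EC80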
Ga16 ag counter: nonselective Ga16 agonist in TAAR1 antagonist counter-screen; shares compounds with TAAR1 antag; Ga16-expressing cells, calcium fluorescence, agonist counterscreen; activation, % at 3 µM; 2,400 compounds, 18% hits; AID 651953; in the data active means activation above about 12%
TAAR1 ag counter: counter-screen for human TAAR1 antagonists: TAAR1 agonists; shares compounds with TAAR1 antag; hTAAR1 cell line, fluorescence activation, agonist mode; activation, % at 3 µM; 2,400 compounds, 2% hits; AID 651955; in the data active means activation above about 37%;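 further: CHO cells stably expressing TAAR1 with calcium dye readout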
Each line names hits and unclear results; the compound was inactive in the other large screens (follow-up assays come after a bar, where shown).

OC(c1cccc(Cl)c1)c1nc(-c2cc3ccccc3o2)cs1 (configuration not stated)	TAAR1 antag 61 (no result: OX1R antag-1, GPR7 antagonist, OX1R antag-2, CHO parental Ca) | nonsel antag count 36 | TAAR1 ant conf 49 | Ga16 ag counter inactive | TAAR1 ag counter inactive
Cc1ccc(-c2ccc(/C=C3\C(=O)ON=C3c3ccccc3)o2)c([N+](=O)[O-])c1	TAAR1 antag 65 | nonsel antag count 78 | TAAR1 ant conf 81 | Ga16 ag counter 24 | TAAR1 ag counter inactive
CC(/C=C(\NC(=O)c1ccccc1)C(=O)N=Nc1c(O)[nH]c2ccc(C)cc12)=C\c1ccccc1	TAAR1 antag 65 | nonsel antag count inactive | TAAR1 ant conf inactive | Ga16 ag counter inactive | TAAR1 ag counter inactive
CCOC(=O)C1=C(C(=O)OCC)C2N(Cc3ccc(Br)cc3)c3ccccc3[C@@]23C[C@@H](C(=O)OC)N(S(=O)(=O)c2ccc(C(F)(F)F)cc2)C3=N1 (some centres not stated)	none (no result: OX1R antag-1, GPR7 antagonist, OX1R antag-2, CHO parental Ca)
CCC(C)NC(=O)c1ccc2c(c1)S(=O)(=O)c1ccccc1C2=O (configuration not stated)	none (no result: OX1R antag-1, OX1R antag-2, CHO parental Ca)
CCOc1ccc(N2C(=O)C(Cl)=C(Nc3ccccc3O)C2=O)cc1	TAAR1 antag 57 | nonsel antag count 28 | TAAR1 ant conf inactive | Ga16 ag counter 12 | TAAR1 ag counter inactive
CC1(C(=O)NS(=O)(=O)Cc2ccccc2)CCN1C(=O)Cc1ccccc1 (configuration not stated)	none (no result: OX1R antag-1, GPR7 antagonist, OX1R antag-2, CHO parental Ca)
COC(=O)C1=C(C)N(Cc2ccc(C(F)(F)F)cc2)C(=NCc2ccc3c(c2)OCO3)NC1c1cccc(Cl)c1 (configuration not stated)	TAAR1 antag 49 (no result: OX1R antag-1, GPR7 antagonist, OX1R antag-2, CHO parental Ca) | nonsel antag count 31 | TAAR1 ant conf inactive | Ga16 ag counter 14 | TAAR1 ag counter inactive
CCCCc1c(-c2ccccc2OC)ncn1Cc1ccc([N+](=O)[O-])cc1	none (no result: OX1R antag-1, GPR7 antagonist, OX1R antag-2, CHO parental Ca)
CC(C)CN1CC(C)C(=O)NC1=S (configuration not stated)	none (no result: OX1R antag-1, GPR7 antagonist, OX1R antag-2, CHO parental Ca)
COc1cc(Nc2ccccn2)cc(C(=O)Nc2cccc(C(F)(F)F)c2)c1	TAAR1 antag 54 (no result: GPR7 antagonist) | nonsel antag count 34 | TAAR1 ant conf inactive | Ga16 ag counter inactive | TAAR1 ag counter inactive
CCOC(=O)CSc1nnc(CNc2ccc(Cl)cc2)n1Cc1ccccc1	none
O=C(NCc1ccco1)C(c1ccncc1)N(C(=O)Cc1cccs1)c1ccccc1 (configuration not stated)	none
Cc1ccc(C(=O)Nc2ccc3cn[nH]c3c2)cc1S(=O)(=O)N1CCOCC1	TAAR1 antag 62 | nonsel antag count 31 | TAAR1 ant conf inactive | Ga16 ag counter inactive | TAAR1 ag counter inactive
Cc1ccc(C(=O)NCCc2ccccc2)cc1	none (no result: TAAR1 agonist, TAAR1 antag)
CCC1Oc2ccc(C)cc2N(CC(=O)NCC2COc3ccccc3O2)C1=O (configuration not stated)	TAAR1 antag 67 | nonsel antag count 24 | TAAR1 ant conf 49 | Ga16 ag counter inactive | TAAR1 ag counter inactive
CC(=O)Nc1ccc(S(=O)(=O)NC2=NCN(c3ccc([N+](=O)[O-])cc3)CN2)cc1	none
C=CCNc1nc(-c2ccc(O)c(C(N)=O)c2)cs1	none
COC(=O)c1ccc(CNC(=O)C2CCC(=O)N(CCc3ccccn3)C2)cc1 (configuration not stated)	none (no result: OX1R antag-1, GPR7 antagonist, OX1R antag-2, CHO parental Ca)
O=S(=O)(Nc1nc2ccccc2nc1Cl)c1ccccc1C(F)(F)F	none
N#Cc1c(N)[nH]c2ccc(Sc3ccccc3)cc12	TAAR1 antag 54 (no result: OX1R antag-1, GPR7 antagonist, OX1R antag-2, CHO parental Ca) | nonsel antag count 28 | TAAR1 ant conf inactive | Ga16 ag counter 12 | TAAR1 ag counter inactive
CCNC(=O)C1(C)CCN(C(=O)c2cccc(C(F)(F)F)c2)C1 (configuration not stated)	none (no result: OX1R antag-1, GPR7 antagonist, OX1R antag-2, CHO parental Ca)
COc1cc(NC(=O)N2CCNC2=O)cc(C(=O)Nc2cccc(C(F)(F)F)c2)c1	TAAR1 antag 51 (no result: GPR7 antagonist) | nonsel antag count inactive | TAAR1 ant conf inactive | Ga16 ag counter inactive | TAAR1 ag counter inactive
Cc1ccc(Nc2nc(-c3cccnc3)nc3ccccc23)cc1	TAAR1 antag 56 | nonsel antag count inactive | TAAR1 ant conf inactive | Ga16 ag counter inactive | TAAR1 ag counter inactive
COc1cc(NC(=O)c2csc(-c3ccncc3)n2)cc(C(=O)Nc2cccc(C(F)(F)F)c2)c1	TAAR1 antag 74 (no result: GPR7 antagonist) | nonsel antag count 35 | TAAR1 ant conf 55 | Ga16 ag counter inactive | TAAR1 ag counter inactive
COC(=O)[C@]12C[C@H](CC(=O)N3CCC(c4ccccc4)CC3)C(=O)N(Cc3ccc4c(c3)OCO4)C1=C[C@H](C(C)(C)C)O[C@@H]2C	none (no result: OX1R antag-1, GPR7 antagonist, OX1R antag-2, CHO parental Ca)
CC1(C(=O)NS(=O)(=O)c2ccc3c(c2)CCO3)CCN1C(=O)COc1ccc(Cl)cc1 (configuration not stated)	none (no result: OX1R antag-1, GPR7 antagonist, OX1R antag-2, CHO parental Ca)
Cc1noc(C)c1CSCC(=O)NCCN1C(=O)S/C(=C\c2ccccc2F)C1=O	TAAR1 antag 56 (no result: GPR7 antagonist) | nonsel antag count 35 | TAAR1 ant conf 54 | Ga16 ag counter 13 | TAAR1 ag counter inactive
COc1cc2c(cc1NC(=O)COc1ccccc1OC)oc1ccccc12	none
Cc1ccccc1OCC(O)Cn1c2ccccc2c2ccccc21 (configuration not stated)	none
Cc1cc(-c2cc(NC(=O)Cc3c[nH]c4ccccc34)ccc2Nc2cccnc2)ccc1F	TAAR1 antag 63 (no result: OX1R antag-1, GPR7 antagonist, OX1R antag-2, CHO parental Ca) | nonsel antag count 27 | TAAR1 ant conf inactive | Ga16 ag counter inactive | TAAR1 ag counter inactive
CC1(c2nc3ccccc3[nH]2)CCC(=O)N1Cc1ccc(F)cc1 (configuration not stated)	none (no result: OX1R antag-1, GPR7 antagonist, OX1R antag-2, CHO parental Ca)
CCC1CN(C(=O)N2CCC(C(=O)Nc3ccccc3OC)CC2)c2ccccc2O1 (configuration not stated)	TAAR1 antag 61 | nonsel antag count 22 | TAAR1 ant conf inactive | Ga16 ag counter inactive | TAAR1 ag counter inactive
O=C(NN=Cc1ccccc1Cl)C(=O)Nc1cccc(C(F)(F)F)c1	none (no result: OX1R antag-1, GPR7 antagonist, OX1R antag-2, CHO parental Ca)
CC1CCCCN1CCNC(=O)C1CCN(S(=O)(=O)c2cccc3nsnc23)CC1 (configuration not stated)	none
OC[C@H]1O[C@H](c2nc(-c3nc(-c4cccc(-n5cccc5)c4)no3)cs2)C[C@@H]1O	none (no result: OX1R antag-1, GPR7 antagonist, OX1R antag-2, CHO parental Ca)
COc1cc2c(cc1NC(=O)COC(=O)Cn1cnc3ccccc31)oc1ccccc12	TAAR1 antag 49 (no result: OX1R antag-1, OX1R antag-2, CHO parental Ca) | nonsel antag count inactive | TAAR1 ant conf inactive | Ga16 ag counter inactive | TAAR1 ag counter inactive
Nc1ccc(-c2nc3cc([N+](=O)[O-])ccc3o2)cc1	TAAR1 antag 55 | nonsel antag count inactive | TAAR1 ant conf inactive | Ga16 ag counter inactive | TAAR1 ag counter inactive
